FGF22 binding: binders of human FGF22 protein, primary screen, FGF22 synaptogenesis inhibitor project, biophysical, thermal shift, single point. Fibroblast growth factor 22 (Homo sapiens), Q9HCT0. recombinant FGF22 thermal shift, SYPRO orange fluorescence; percent of sucrose octasulfate shift, DMSO zero. activity (Tm shift, normalised), % at 9.99 µM. 1.5% of 340,000 active;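 active = mean Tm shift, scaled 0 neutral to 100 positive control, at about 1.3% or above, every replicate too, limit read from the data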
Target sequence (Q9HCT0 whole entry, looked up): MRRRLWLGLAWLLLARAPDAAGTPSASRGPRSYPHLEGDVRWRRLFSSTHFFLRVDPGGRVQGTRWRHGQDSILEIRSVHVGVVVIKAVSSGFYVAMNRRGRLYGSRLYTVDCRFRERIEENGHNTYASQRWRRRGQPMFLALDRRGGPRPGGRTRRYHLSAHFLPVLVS
CFTR F508del cor: F508del CFTR correction, initial screen, CFBE line, single point; 0.36% of 350,000 active; activity (quench increase), % at 7.58 µM; CFBE cells, YFP halide quenching; stimulated with forskolin plus potentiator P3; % fluorescence drop versus neutral controls;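 active = mean added fluorescence quench of at least 8% versus neutral control, with both replicates also reaching 8%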;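 note: cells transiently co-express mutant CFTR-F508del with the halide-sensitive YFP; corrector assay measuring rescue of mutant channel to the surface after 24 h compound exposure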
S100A4 MyoIIA: inhibitors of S100A4-myosin IIA peptide binding, primary screen, biochemical, fluorescence polarization, TAMRA-MyoIIA peptide; Protein S100-A4 (Homo sapiens), P26447; inhibition, % at 10.7 µM; 0.14% of 360,000 active;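 active = mean inhibition of at least 70% across replicates, with every replicate also reaching that level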
Target sequence (P26447 whole entry, looked up): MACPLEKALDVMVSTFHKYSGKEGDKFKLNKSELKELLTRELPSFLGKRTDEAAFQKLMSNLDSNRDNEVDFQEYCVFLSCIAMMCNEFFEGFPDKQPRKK
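Material: human S100A4 monomer with TAMRA-labelled myosin IIA peptide; buffer or medium: HEPES pH 7.2 with CaCl2, KCl, NaCl, DTT, Triton; compound dosing: one concentration per compound; schedule: 5 min incubation before reading; benchmarks: neutral control DMSO, positive control TFP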
dFosB activator: activators of delta FosB homodimer, primary screen, biochemical, fluorescence polarization, TAMRA-CDK5 oligo, single point. 0.99% of 340,000 active. activation, % at 25 µM. purified delta FosB; percent of positive-control signal above neutral wells;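 active = mean activation above about 17%, with every replicate also reaching it, limit read from the data, passing the limit was not always enough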
* hit, by the source's call; x = not tested or not shown. In the library only some 2.2% were active in any assay of this set; here they are far more common.

SMILES	FGF22 binding	CFTR F508del cor	S100A4 MyoIIA	dFosB activator
Cc1ccc(S(=O)(=O)N(C)c2ccc3ccccc3c2)cc1	44*	-2	1	-7
CCN1[C@@H]2c3ccc(C4=CCCCC4)c(=O)n3C[C@H]1[C@H](CO)[C@H]2C(=O)NCCOC	0	x	-2	x
Cc1ccc2nc(CSc3nnc4ccccn34)cc(=O)n2c1	43*	2	2	0
CO[C@H]1CN(C)C(=O)c2cc(NC(=O)Nc3c(C)noc3C)ccc2OC[C@@H](C)N(C)C[C@@H]1C	0	-1	6	x
CC(C)(C)OC(=O)N1CCC[C@H]1C(=O)NCc1ccc(Cl)cc1Cl	65*	-2	-3	-4
COCC(=O)N(C)C[C@H]1Oc2cc(-c3ccc(C#N)cc3)ccc2S(=O)(=O)N([C@H](C)CO)C[C@@H]1C	x	-2	x	x
COc1cccc(/C=N/Nc2ncnc(Cl)c2N)c1O	0	23*	3	0
O=C(NCC[C@H]1CC[C@@H](NS(=O)(=O)c2ccc(Oc3ccccc3)cc2)[C@H](CO)O1)C1CC1	0	2	0	x
Cc1ccc(-c2ccc3c(c2)O[C@H](CN(C)C(=O)CN(C)C)[C@@H](C)CN([C@H](C)CO)S3(=O)=O)cc1	0	-3	1	x
O=C(c1cc(F)c(F)c(F)c1F)N1CCN(C(=O)C2CCCO2)CC1 (configuration not stated)	44*	3	-1	-6
CCOC(=O)c1c(C)[nH]c(C(=O)N/N=C\c2ccccc2O)c1C	1	21*	4	-1
C[C@@H]1CCCCO[C@@H](CN(C)C(=O)c2ccccc2)[C@@H](C)CN([C@H](C)CO)C(=O)c2cc(NS(=O)(=O)c3ccccc3)ccc2O1	x	0	3	x
COc1ccc(S(=O)(=O)N(C)C[C@H]2OCCCC[C@H](C)Oc3ccc(NC(=O)C4CCCCC4)cc3C(=O)N([C@H](C)CO)C[C@H]2C)cc1	-1	0	1	x
COCC#Cc1cnc2c(c1)C(=O)N([C@@H](C)CO)C[C@@H](C)[C@H](CN(C)C)O2	0	-2	1	x
COC(=O)C[C@H]1CC[C@H]2[C@@H](COc3ccc(NS(C)(=O)=O)cc3C(=O)N2C)O1	x	0	4	x
CC(=O)N1CC2(C1)[C@H](c1ccc(-c3ccc(C#N)cc3)cc1)[C@H](CO)N2C(=O)C1CC1	0	-1	-10	x
C[C@H](CO)N1C[C@H](C)[C@H](CN(C)S(=O)(=O)c2cn(C)cn2)Oc2c(NS(C)(=O)=O)cccc2C1=O	0	2	-7	x
Cc1c(C(=O)NC(=S)Nc2ccc(N3CCOCC3)cc2)cccc1[N+](=O)[O-]	43*	-5	0	-13
CCN(CC)CCN(C(=O)c1ccc2c(c1)OCCO2)c1nc2c(Cl)cccc2s1	0	0	-3	-7
CCOC(=O)C1(CCc2ccccc2)CCN(C(=O)CCc2cnn(C)c2)CC1	44*	2	-2	5
COc1ccc(CNC(=O)CCC(=O)N2CCN(S(=O)(=O)c3ccc(Cl)cc3)CC2)cc1	0	-1	-12	1
Cc1ccc2c(c1)CCCN2C(=O)CCc1nc2ccccc2c(=O)[nH]1	0	22*	0	-13
C[C@@H]1CN([C@@H](C)CO)C(=O)c2cc(NS(=O)(=O)c3cn(C)cn3)ccc2O[C@@H]1CN(C)S(=O)(=O)c1ccc(Cl)cc1	0	0	-1	x
S=c1[nH]c(-c2ccccc2)cn1/N=C/c1ccc(Br)cc1	43*	-1	1	-2
C[C@@H]1CN([C@@H](C)CO)S(=O)(=O)c2ccc(C3=CCCCC3)cc2O[C@@H]1CN(C)Cc1ccccc1	x	-2	x	x
SMILES	FGF22 binding	CFTR F508del cor	S100A4 MyoIIA	dFosB activator
CCNC(=O)[C@@H]1[C@@H](CO)[C@@H]2Cn3c(ccc(-c4ccccc4)c3=O)[C@@H]2N1CC	-1	x	78*	x
COc1ccc(S(=O)(=O)Nc2ccc3c(c2)CC(=O)N([C@@H](C)CO)C[C@@H](C)[C@H](CN(C)Cc2ccc(-c4ccccc4)cc2)O3)cc1	0	4	-7	x
CS(=O)(=O)N1N=C(c2ccco2)CC1c1ccc(Br)cc1 (configuration not stated)	44*	-1	-1	-3
CN1CCC(=NNC(=O)C(=O)Nc2ccccc2F)CC1	43*	-1	4	-7
C[C@@H]1CN([C@H](C)CO)C(=O)c2cc(NC(=O)c3ccncc3)ccc2O[C@H]1CN(C)S(=O)(=O)c1cn(C)cn1	-1	3	7	x
O=C(Nc1ccccc1F)C(=Cc1sc(N2CCOCC2)nc1-c1ccccc1)C(=O)Nc1ccccc1F	44*	2	19	-10
COCC#Cc1ccc2c(c1)O[C@H](CN(C)Cc1cccnc1)[C@H](C)CN([C@@H](C)CO)S2(=O)=O	0	x	11	x
Cc1noc(C)c1S(=O)(=O)Nc1ccc2c(c1)C(=O)N([C@H](C)CO)C[C@@H](C)[C@@H](CN(C)S(=O)(=O)c1ccc(Cl)cc1)OCCCC[C@H](C)O2	-1	8	-6	x
Cc1ccc(N(CC(=O)NC(C)(C)C)C(=O)CNC(=O)c2cccs2)c(C)c1	43*	x	3	0
COc1ccccc1C1=NOC(COC(=O)c2ccc(Br)cc2)C1 (configuration not stated)	43*	-1	4	-1
Cc1cccc(S(=O)(=O)N2C[C@H]3[C@@H](c4ccccc42)[C@H](CO)N3CC2CCCC2)c1	-1	14*	-1	x
O=[N+]([O-])c1ccc(N2CCCCC2)cc1NCCOc1ccccc1	x	x	x	0
CC(=O)N(C)C[C@H]1Oc2cc(C#CCC(C)C)ccc2S(=O)(=O)N([C@H](C)CO)C[C@H]1C	-1	-1	-3	x
Nc1nc(NCc2ccccc2)nc(NCc2ccccc2)c1[N+](=O)[O-]	x	x	x	6
O=C(N[C@H]1CC[C@H](CCn2cc(C3CCCC3)nn2)O[C@@H]1CO)c1cccnc1	x	-3	-5	x
O=C(Nc1ccccc1NC(=O)c1csnn1)c1csnn1	43*	-1	-2	-3
COc1ccc(C2CC(=O)N(CC(=O)NCC3CCCO3)c3ccccc3S2)cc1OC (configuration not stated)	0	2	-3	-5
O=C1Nc2ccccc2C1=Nc1ccc(-c2nnc3n2CCCCC3)cc1	43*	-4	-8	1
CS(=O)(=O)N1CCC(Oc2ccccc2C(=O)NC2CCOC2)CC1 (configuration not stated)	1	6	-4	2
C=CC[C@@H](CC(=O)N(CCO)Cc1ccccc1)C(=O)N[C@H](COC(=O)[C@H](CC=C)CC(=O)OC(C)(C)C)Cc1c[nH]c2ccccc12	0	8.5*	8	-19
Oc1ccc(C[C@H]2CNC(=S)N2CC2CCCN2C[C@H](Cc2ccc(O)cc2)N2C[C@H](Cc3ccccc3)N(CC3CCCCC3)C2=S)cc1 (some centres not stated)	0	1	0	49*
CCN1/C(=C2\C(=O)N(C)C(=S)N2C)C=Cc2ccccc21	43*	-1	-7	-1
